ChEMBL document CHEMBL1949632, “Discovery of potent and liver-selective stearoyl-CoA desaturase (SCD) inhibitors in an acyclic linker series” (Bioorg Med Chem Lett, 2012)

What was measured:
[1] = Drug uptake in mouse plasma at 10 mg/kg, po after 6 hrs; format: ADME, organism-based; design: dose 10 mg/kg, route oral
Procedure, shortened: (§1)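 Tissue distribution study. Mice (n = 2) given 10 mg/kg orally; liver, plasma, shaved skin and Harderian gland concentrations measured 6 h post dose.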

[2] = AUC (0 to 6 hrs) in C57BL/6 mouse at 10 mg/kg, po; format: ADME, organism-based, C57BL6; design: time < 6 hr, dose 10 mg/kg, route oral; conditions: plasma
Procedure, shortened: (§2)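 C57BL6 mice dosed orally at 10 mg/kg in 0.5% methocel; plasma PK followed over 0–6 h, giving oral bioavailability (F) and AUC0–6h.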

Acyl-CoA desaturase 1 [3] = molecular target: T1, Acyl-CoA desaturase 1 (Rattus norvegicus, UniProt P07308); experiment: Inhibition of SCD1 in rat hepatocytes expressing OATP; format: cell-based, Hepatocyte
T1 sequence (P07308 whole entry): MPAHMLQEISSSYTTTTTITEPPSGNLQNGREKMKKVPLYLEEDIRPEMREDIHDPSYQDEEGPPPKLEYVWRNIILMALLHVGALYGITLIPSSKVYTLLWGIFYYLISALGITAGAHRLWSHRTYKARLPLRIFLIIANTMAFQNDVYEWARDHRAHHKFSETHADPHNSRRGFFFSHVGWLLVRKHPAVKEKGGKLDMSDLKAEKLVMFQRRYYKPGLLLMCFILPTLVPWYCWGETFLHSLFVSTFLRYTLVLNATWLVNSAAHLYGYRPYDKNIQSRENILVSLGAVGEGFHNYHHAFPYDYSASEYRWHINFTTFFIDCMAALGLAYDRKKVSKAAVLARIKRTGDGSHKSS
Procedure, shortened: (§3)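 IC50s are the average of at least two independent titrations.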

[4] = Stability in rat hepatocytes assessed as compound remaining after 2 hrs; format: ADME, cell-based, Hepatocyte; conditions: read-out: Stability
Procedure, shortened: (§4)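 Fresh mouse or rat hepatocytes, 2 million cells/mL in Krebs-Henseleit buffer, incubated at 37 °C for 2 h under 95% O2/5% CO2. Parent compound remaining measured.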

[5] = Drug uptake in mouse liver at 2 mg/kg, po measured after 3 hrs; format: ADME, organism-based; design: dose 2 mg/kg, route oral; conditions: read-out: Drug uptake
Procedure, shortened: (§5)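 Mouse liver pharmacodynamic model. Mice (n = 5) on high-carbohydrate diet, dosed orally; [1-14C]-stearic acid tracer given intravenously. Liver lipid 14C-oleic/14C-stearic ratio (SCD activity index) and liver drug concentration determined 3 h post dose. % inhibition is relative to vehicle-treated animals.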

[6] = Drug uptake in mouse liver at 10 mg/kg, po after 6 hrs; format: ADME, organism-based; design: dose 10 mg/kg, route oral; conditions: read-out: Drug uptake; procedure, shortened: as §1
Stearoyl-CoA desaturase [7] = molecular target: T2, Stearoyl-CoA desaturase (Homo sapiens, UniProt O00767); experiment: Inhibition of SCD1 in OATP-deficient human HepG2 cells by whole cell assay; format: cell-based
T2 sequence (O00767 whole entry): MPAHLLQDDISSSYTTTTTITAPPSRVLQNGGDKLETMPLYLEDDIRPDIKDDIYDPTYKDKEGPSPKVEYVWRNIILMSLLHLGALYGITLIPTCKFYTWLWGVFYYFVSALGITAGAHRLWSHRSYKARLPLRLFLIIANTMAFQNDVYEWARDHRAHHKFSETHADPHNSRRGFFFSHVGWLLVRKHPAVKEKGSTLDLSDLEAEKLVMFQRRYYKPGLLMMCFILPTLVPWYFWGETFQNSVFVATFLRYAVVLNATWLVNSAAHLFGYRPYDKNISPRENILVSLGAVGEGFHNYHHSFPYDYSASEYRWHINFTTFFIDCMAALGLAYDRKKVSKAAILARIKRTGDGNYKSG

Acyl-CoA desaturase 1 [8] = molecular target: T1, Acyl-CoA desaturase 1; experiment: Inhibition of rat liver microsome SCD1; procedure, shortened: as §3
Mus musculus [9] = experiment: Inhibition of SCD1 in mouse liver assessed as reduction in conversion of [14C]stearic acid to [14C]oleic acid after at 10 mg/kg, po after 3 hrs; format: functional; procedure, shortened: as §5
Mus musculus [10] = experiment: Inhibition of SCD1 in mouse liver assessed as reduction in conversion of [14C]stearic acid to [14C]oleic acid at 2 mg/kg, po measured after 3 hrs; format: functional; procedure, shortened: as §5
[11] = Drug uptake in mouse harderian glands at 10 mg/kg, po after 6 hrs; format: ADME, organism-based, Harderian gland; design: dose 10 mg/kg, route oral; conditions: read-out: Drug uptake; procedure, shortened: as §1
[12] = Drug uptake in mouse shaved skin at 10 mg/kg, po after 6 hrs; format: ADME, organism-based, Zone of skin; design: dose 10 mg/kg, route oral; conditions: read-out: Drug uptake; procedure, shortened: as §1
[13] = Drug uptake in mouse liver at 10 mg/kg, po after 3 hrs; format: ADME, organism-based; design: dose 10 mg/kg, route oral; conditions: read-out: Drug uptake; procedure, shortened: as §5
[14] = Oral bioavailability in C57BL/6 mouse at 10 mg/kg; format: ADME, organism-based, C57BL6; conditions: in vivo; procedure, shortened: as §2
Mus musculus [15] = experiment: Inhibition of SCD1 in mouse liver assessed as reduction in conversion of [14C]stearic acid to [14C]oleic acid after at 0.4 mg/kg, po after 3 hrs; format: functional; procedure, shortened: as §5
[16] = Drug uptake in mouse liver at 0.4 mg/kg, po after 3 hrs; format: ADME, organism-based; design: dose 0.4 mg/kg, route oral; conditions: read-out: Drug uptake; procedure, shortened: as §5
Acyl-CoA 6-desaturase = molecular target: T3, Acyl-CoA 6-desaturase (Homo sapiens, UniProt O95864); experiment: Inhibition of delta-6 desaturase expressed in HepG2 cells; format: cell-based
T3 sequence (O95864 whole entry): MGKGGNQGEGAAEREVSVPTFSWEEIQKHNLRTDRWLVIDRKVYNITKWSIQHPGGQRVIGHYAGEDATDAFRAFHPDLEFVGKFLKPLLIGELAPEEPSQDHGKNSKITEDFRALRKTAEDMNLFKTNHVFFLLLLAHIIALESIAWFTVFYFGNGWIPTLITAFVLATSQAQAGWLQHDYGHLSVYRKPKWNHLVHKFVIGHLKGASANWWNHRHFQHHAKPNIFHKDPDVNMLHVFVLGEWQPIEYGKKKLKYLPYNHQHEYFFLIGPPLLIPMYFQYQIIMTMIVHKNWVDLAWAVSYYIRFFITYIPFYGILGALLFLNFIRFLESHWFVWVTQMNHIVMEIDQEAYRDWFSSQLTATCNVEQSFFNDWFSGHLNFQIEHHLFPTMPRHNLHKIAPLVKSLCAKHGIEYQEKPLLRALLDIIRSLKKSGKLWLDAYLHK

[17] = molecular target: Acyl-CoA (8-3)-desaturase (Homo sapiens, UniProt O60427); experiment: Inhibition of delta-5 desaturase expressed in HepG2 cells; format: cell-based
Sequence of Acyl-CoA (8-3)-desaturase (O60427 whole entry): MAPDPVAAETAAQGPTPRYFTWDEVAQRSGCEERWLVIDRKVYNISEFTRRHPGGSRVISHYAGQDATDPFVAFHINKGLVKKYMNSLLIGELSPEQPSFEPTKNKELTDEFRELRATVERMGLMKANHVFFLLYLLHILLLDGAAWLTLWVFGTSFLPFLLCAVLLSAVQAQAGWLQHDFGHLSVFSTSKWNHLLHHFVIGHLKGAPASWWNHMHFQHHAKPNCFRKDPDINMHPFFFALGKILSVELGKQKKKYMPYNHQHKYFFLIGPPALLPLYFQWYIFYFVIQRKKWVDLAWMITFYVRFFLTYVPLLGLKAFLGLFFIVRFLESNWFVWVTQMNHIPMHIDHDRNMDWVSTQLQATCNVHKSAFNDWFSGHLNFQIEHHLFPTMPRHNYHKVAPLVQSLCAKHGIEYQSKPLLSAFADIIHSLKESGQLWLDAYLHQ

[18] = Stability in mouse hepatocytes assessed as compound remaining after 2 hrs; format: ADME, cell-based, Hepatocyte; conditions: read-out: Stability; procedure, shortened: as §4
Mus musculus [19] = experiment: Inhibition of SCD1 in mouse liver assessed as reduction in conversion of [14C]stearic acid to [14C]oleic acid at 60 mg/kg, po measured after 3 hrs; format: functional; procedure, shortened: as §5
[20] = molecular target: Acyl-CoA desaturase 1 (Mus musculus) (UniProt P13516); experiment: Inhibition of SCD1 in mouse SCD1 enzyme assay
Stearoyl-CoA desaturase [21] = molecular target: T2, Stearoyl-CoA desaturase; experiment: Inhibition of human SCD1
[22] = Drug uptake in mouse liver at 60 mg/kg, po measured after 3 hrs; format: ADME, organism-based; design: dose 60 mg/kg, route oral; conditions: read-out: Drug uptake; procedure, shortened: as §5

concentration at 6 h [1] [µM] | IC50 (Acyl-CoA desaturase 1 [3]) [µM] | concentration at 3 h [5] [µM] | concentration at 6 h [6] [µM] | IC50 (Stearoyl-CoA desaturase [7]) [µM] | IC50 (Acyl-CoA desaturase 1 [8]) [µM] | concentration at 6 h [11] [µM] | concentration at 6 h [12] [µM] | SMILES | inhibition in vivo at 2 mg/kg (Mus musculus [10]) [%] | further results
1.08 | 0.176 | 7.6 | 8.07 | 3.87 | 0.005 | 0.59 | 0.24 | O=C(O)Cn1nnc(-c2cnc(OCCCOc3cc(F)ccc3Br)s2)n1 | 49 | AUC(0-t) at 6 h [2]: 11.4 µM·h; remaining at 2 h [4]: 94%; inhibition in vivo at 10 mg/kg (Mus musculus [9]): 79%; concentration at 3 h [13]: 28.6 µM; bioavailability [14]: 32%
 | 0.945 |  |  | 20.5 | 0.022 |  |  | Cc1nc(OCCCOc2cc(F)ccc2Br)sc1-c1nnn(CC(=O)O)n1 |  | 
 |  |  |  | > 100 | 0.305 |  |  | O=C(O)Cn1nnc(-c2cc(OCCOCc3cc(F)ccc3Br)no2)n1 |  | 
0.03 |  | 4.9 | 2.7 |  |  | 0.13 | 0.07 | O=C(O)Cn1nnc(-c2cc(N3CCC(Oc4cc(F)ccc4Br)CC3)no2)n1 [MK-8245] | 89 | inhibition in vivo at 0.4 mg/kg (Mus musculus [15]): 49%; concentration at 3 h [16]: 1.6 µM
 | 0.213 |  | 0.23 | 7.74 | 0.013 |  |  | O=C(O)Cn1nnc(-c2cc(OCCCOc3cc(F)ccc3Br)no2)n1 |  | IC50 (Acyl-CoA 6-desaturase): > 20 µM; IC50 [17]: > 20 µM; AUC(0-t) at 6 h [2]: 1 µM·h; remaining at 2 h [4]: 55%; remaining at 2 h [18]: 75%; inhibition in vivo at 60 mg/kg (Mus musculus [19]): 85%; IC50 [20]: 0.01 µM; IC50 (Stearoyl-CoA desaturase [21]): 0.041 µM; bioavailability [14]: 10%; concentration at 3 h [22]: 7.8 µM
0.77 | 0.091 | 4.2 | 13.7 | 0.969 | 0.002 | 1.85 | 0.3 | O=C(O)Cn1nnc(-c2cnc(OCCCOc3cc(OC(F)(F)F)ccc3Br)s2)n1 | 81 | inhibition in vivo at 10 mg/kg (Mus musculus [9]): 91%; concentration at 3 h [13]: 18.3 µM
 |  |  |  | > 60 | 0.026 |  |  | O=C(O)Cn1nnc(-c2nnc(OCCCOc3cc(F)ccc3Br)s2)n1 |  | 
 |  |  |  | > 40 | 0.226 |  |  | O=C(O)Cn1nnc(-c2cc(OCCOc3cc(F)ccc3Br)no2)n1 |  | 
 |  |  |  | > 40 | 0.248 |  |  | O=C(O)Cn1nnc(-c2cc(OCCCCOc3cc(F)ccc3Br)no2)n1 |  | 
